Legend:
[1] = system: S. aureus; assay: Biofilm formation, crystal violet staining assay; type: cell-based, Staphylococcus aureus; conditions: compared to a DMSO control, one replicate
[2] = target: p38 MAP kinase; conditions: read-out: inhibition of p38 MAP kinase; quantity type not given; cited from earlier work
[3] = system: Pseudomonas aeruginosa; assay: Cell viability by optical density and resazurin indicator dye; type: cell-based; conditions: compared to a DMSO control, one replicate
[4] = target: VicK (Streptococcus pneumoniae, UniProt Q8DPL8); assay: ATP[γ-33P] enzymatic activity inhibition assay; type: biochemical; conditions: at non-aggregating concentrations
How it was run: (§1)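 Secondary assay run in a coupled competition-aggregation format on two histidine kinases: HK853 from Thermotoga maritima and VicK from Streptococcus pneumoniae. Enzymatic activity is followed using ATP[γ-33P], and the degree of inhibition by the test compound is measured.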

[5] = system: protein kinase D; conditions: cited from earlier work
[6] = system: HK853; assay: Fluorescence polarization; type: binding, Thermotoga maritima
[7] = system: P. aeruginosa; assay: Biofilm formation, crystal violet staining assay; type: cell-based, Pseudomonas aeruginosa; conditions: compared to a DMSO control, one replicate
[8] = system: Methicillin-sensitive Staphylococcus aureus; assay: Cell viability by optical density and resazurin indicator dye; type: cell-based; conditions: compared to a DMSO control, one replicate
[9] = system: HK853; assay: ATP[γ-33P] enzymatic activity inhibition assay; type: biochemical, Thermotoga maritima; conditions: at non-aggregating concentrations
How it was run: as §1

Chain of VicK (Q8DPL8 whole entry): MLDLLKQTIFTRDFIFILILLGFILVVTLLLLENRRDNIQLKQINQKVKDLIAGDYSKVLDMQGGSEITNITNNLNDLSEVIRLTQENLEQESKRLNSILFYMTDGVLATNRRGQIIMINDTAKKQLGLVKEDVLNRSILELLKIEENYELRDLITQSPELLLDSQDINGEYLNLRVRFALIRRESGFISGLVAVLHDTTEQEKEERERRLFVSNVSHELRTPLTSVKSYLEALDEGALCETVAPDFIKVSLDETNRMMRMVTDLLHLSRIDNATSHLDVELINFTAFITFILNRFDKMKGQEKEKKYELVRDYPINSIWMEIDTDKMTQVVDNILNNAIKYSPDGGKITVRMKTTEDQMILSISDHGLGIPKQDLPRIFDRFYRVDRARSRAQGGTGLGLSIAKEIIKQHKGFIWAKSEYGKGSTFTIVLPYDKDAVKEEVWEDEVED

activity in the HTS (FP screen) for HK inhibition ([6]; related library compounds that were not leads)	SMILES	effect on biofilm production [1]	IC50 [2] [nM]	effect on cell viability [3]	inhibition of VicK activity [4]	inhibition of protein kinase D [5]	displacement of ADP-BODIPY from the HK ATP-binding domain [6]	effect on biofilm production [7]	effect on cell viability [8]	inhibition of HK activity [9]
	Fc1ccc(-c2c(-c3ccncc3)[nH]c3nccnc23)cc1 [compound 32]	little effect	53	did not cause a significant decrease in cell viability	inhibit	potent inhibitor	displace ADP-BODIPY	little effect	did not cause a significant decrease in cell viability	inhibit
inactive	Fc1ccc(-c2c(-c3ccncc3)[nH]c3cccnc23)cc1 [RO1153853–000]									
